The entries come from a sample that favours hits as a whole.
Insulin prom act – TRM-6 insulin promoter activation; AID 1296; 0.81% of 130,000 active; TRM-6 cells (human fetal islet line), insulin promoter eGFP reporter, imaging; plate-scaled: unstimulated 0, stimulated control 100; activation, % at 2 µM;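 active = activation at 2 µM above a set limit, confirmed on inspection of the cell images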;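 also: share of cells whose green reporter signal exceeds an intensity cutoff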
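Assay system: TRM-6 insulin promoter–eGFP reporter cells / Input: 1,000 cells per well / Medium: Low-glucose (5.5 mM) medium with tamoxifen / Also added: tamoxifen inducer, 0.75 µM, in seeding medium / Timing: overnight tamoxifen, then two-day compound incubation at 37 °C / Signal: automated fluorescence imaging of paraformaldehyde-fixed, Hoechst-counterstained cells, green channel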
A number is an active result.

How did CCc1cc2cc(C)cc(C)c2nc1SCC(=O)Nc1cc(C)on1 do in these assays?
Insulin prom act: inactive

How did Cc1cc(C)nc(SCC(=O)N/N=C/c2cccn2-c2ccc(O)cc2)n1 do in these assays?
Insulin prom act: 106.3

How did CNc1nc(N/N=C/c2ccc([N+](=O)[O-])cc2)nc(Nc2ccccc2)n1 do in these assays?
Insulin prom act: inactive

How did Cc1ccc(C(=O)Nc2ccc3nc(C)sc3c2)s1 do in these assays?
Insulin prom act: 561.5

Results for O=C(O)/C=C\C(=O)NC1CCCCC1 ?
Insulin prom act: inactive

Results for O=C1C2C3C=CC(CC3)C2C(=O)N1c1ccc2c(c1)OCO2 (stereo not given) ?
Insulin prom act: inactive

How did FC(F)(F)Oc1ccc(NC(=S)NCCCN2CCOCC2)cc1 do in these assays?
Insulin prom act: inactive

How did O=C(Nc1ncc2c(n1)CC(c1ccco1)CC2=O)c1ccccc1 (stereo not given) do in these assays?
Insulin prom act: inactive

How did COc1cc2c3nnc(-c4ccccc4)c-3cn(Cc3ccccc3F)c2cc1OC do in these assays?
Insulin prom act: 525

Results for COc1ccc(N(Cc2cc3cc(OC)ccc3[nH]c2=O)C(=O)c2cccnc2)cc1 ?
Insulin prom act: inactive

What do the screens show for `CCOC(=O)c1sc(NC(=O)c2ccccc2F)c(C(N)=O)c1C`?
Insulin prom act: inactive

Results for Cc1cccn2c(=O)c(C=NCCO)c(NCc3ccco3)nc12 ?
Insulin prom act: inactive

What do the screens show for `CC(=O)Nc1ccc(C(=O)OCC(=O)NC2CCCCCCC2)cc1`?
Insulin prom act: inactive

Results for C/C(=N\NC(=O)C1CC1)c1ccc2c(c1)OCCO2 ?
Insulin prom act: inactive

Results for Cc1cc(C)nc(SCC(=O)Nc2ccc(N3CCOCC3)cc2)n1 ?
Insulin prom act: inactive

How did COc1ccccc1N(C(C)=O)c1nc(C)cc(C)c1C#N do in these assays?
Insulin prom act: inactive

How did N#Cc1ccc(OCC(=O)N/N=C(\CCC(=O)O)c2cccs2)cc1 do in these assays?
Insulin prom act: inactive

What do the screens show for `O=C(CSc1nnc(-c2ccc(O)cc2)n1Cc1ccco1)c1ccccc1`?
Insulin prom act: 77.4

How did CCOc1cccc(C(=O)NC2CCCCC2)c1 do in these assays?
Insulin prom act: inactive

What do the screens show for `CC1=C(C(=O)c2ccccc2)C(c2ccc(OC(F)F)cc2)NC(=S)N1` (stereo not given)?
Insulin prom act: inactive

Results for CN(C)c1nc(N)nc(CSc2nnnn2-c2ccc(F)cc2)n1 ?
Insulin prom act: inactive

What do the screens show for `CCCCN1C(=O)C(O)(CC(=O)c2c(C)coc2C)c2ccccc21` (stereo not given)?
Insulin prom act: inactive

How did COc1ccc(C(=O)CSc2nnc(CNC(=O)c3ccc(OC)cc3)n2C)cc1 do in these assays?
Insulin prom act: inactive

Results for O=C(Nc1nc2c(s1)CCc1ccccc1-2)c1ccco1 ?
Insulin prom act: inactive

What do the screens show for `O=C(NCc1ccco1)C1CCCN1S(=O)(=O)c1ccc2ccccc2c1` (stereo not given)?
Insulin prom act: inactive

How did O=C(CCN1C(=O)C2C3C=CC(C3)C2C1=O)N1CCN(c2ccccc2Cl)CC1 (stereo not given) do in these assays?
Insulin prom act: inactive

What do the screens show for `Cc1ccc(CNC(=O)C2CCCN(S(=O)(=O)c3c(C)noc3C)C2)cc1` (stereo not given)?
Insulin prom act: inactive

What do the screens show for `O=C(COc1cc(Cl)ccc1Cl)Nc1nnc(CC(=O)N2CCOCC2)s1`?
Insulin prom act: inactive

How did CCOc1ccc(CC(=O)Nc2ccc(NC(=O)c3ccco3)cc2)cc1OCC do in these assays?
Insulin prom act: 100.0

How did COC(=O)c1[nH]c2ccccc2c1NC(=O)CN1CCN(c2cccc(OC)c2)C(C)C1 (stereo not given) do in these assays?
Insulin prom act: inactive

What do the screens show for `OCC[C@H]1C[C@H](O)[C@@H](O)[C@@]2(CCCCO2)O1`?
Insulin prom act: inactive

What do the screens show for `COc1cc(/C=N/Nc2nc3ccccc3o2)cc(OC)c1O`?
Insulin prom act: inactive

How did COC(=O)c1ccc(NC(=O)COc2ccc(S(=O)(=O)NC(C)C)cc2)cc1 do in these assays?
Insulin prom act: inactive

Results for CC(C)NC(=O)CCCc1c[nH]c2ccccc12 ?
Insulin prom act: inactive

Results for Cc1cccc(C)c1NC(=S)N=Nc1c(O)n(C)c2ccc(S(=O)(=O)N3CCOCC3)cc12 ?
Insulin prom act: 514

What do the screens show for `Cc1cc(C)cc(NS(=O)(=O)c2ccc3oc(=O)ccc3c2)c1`?
Insulin prom act: inactive

What do the screens show for `N#Cc1nc(-c2cccs2)oc1NCCCN1CCOCC1`?
Insulin prom act: inactive

Results for CCOC(=O)N1CCC(NC(=O)c2cc(S(=O)(=O)N3CCCCC3)ccc2F)CC1 ?
Insulin prom act: inactive

Results for CCC(=O)N1CCN(c2nc(-c3ccc(Cl)cc3)cs2)CC1 ?
Insulin prom act: 464.3

Results for OCCN(CCO)Cc1csc2ccccc12 ?
Insulin prom act: inactive

What do the screens show for `C=C(Cl)COc1ccc2c(CCC)cc(=O)oc2c1`?
Insulin prom act: inactive

How did O=C(/C=C/c1ccc(Cl)cc1)N1CCN(c2ncccn2)CC1 do in these assays?
Insulin prom act: inactive

How did Cc1ccc(S(=O)(=O)Nc2cnn(-c3ccccc3)c(=O)c2Cl)cc1 do in these assays?
Insulin prom act: inactive

How did Cc1ccc(Cn2nc(C)c(NC(=O)CCCn3nc(C)c([N+](=O)[O-])c3C)c2C)cc1 do in these assays?
Insulin prom act: inactive

What do the screens show for `COc1ccc(/C=N/Nc2nonc2N)cc1OC`?
Insulin prom act: inactive

How did Cc1ccc(C(C(=O)NC2CCCC2)N(Cc2ccco2)C(=O)CCC(=O)Nc2cc(C)on2)cc1 (stereo not given) do in these assays?
Insulin prom act: 810

Results for Cn1nc(-c2ccccc2)c2nc3ccccc3nc21 ?
Insulin prom act: 150.0

What do the screens show for `CCCN1C(=O)/C(=C/c2ccncc2)SC1=S`?
Insulin prom act: inactive

What do the screens show for `CCN1C=CC2=C(C#N)C(N)C(C#N)(C#N)C(c3ccccc3C(F)(F)F)C2C1` (stereo not given)?
Insulin prom act: inactive

How did Cc1nnc(SCC(=O)NCc2ccco2)n1Cc1ccccc1 do in these assays?
Insulin prom act: inactive

What do the screens show for `O=C(NCCO)/C(=C/c1cccc([N+](=O)[O-])c1)NC(=O)c1ccco1`?
Insulin prom act: inactive

How did Cc1ccc(Nc2nc3nonc3[nH]c2=O)cc1Cl do in these assays?
Insulin prom act: inactive

Results for CCn1c(=O)cc(OCC(=O)NCCc2cccc(C)c2)c2ccccc21 ?
Insulin prom act: 129

How did CCOc1ccccc1CN1CCN(S(C)(=O)=O)CC1 do in these assays?
Insulin prom act: inactive

Results for Cc1oc(/N=C/c2ccc(O)cc2O)c(C#N)c1C ?
Insulin prom act: inactive

How did CCCCc1ccc(NC(=S)NCc2cccnc2)cc1 do in these assays?
Insulin prom act: inactive

Results for c1ccc(-c2nc(-n3nc4ccccc4n3)nc3ccccc23)cc1 ?
Insulin prom act: 145.5

What do the screens show for `Cc1ccc(CSCC(=O)N/N=C/c2cccc(OC3CSC3)c2)cc1`?
Insulin prom act: inactive

What do the screens show for `CN1C=CC2=C(C#N)C(N)C(C#N)(C#N)[C@H](c3ccccc3)[C@H]2C1` (stereo not given in full)?
Insulin prom act: 300.0

Results for Cc1cc(NC(=O)/C=C/c2ccc(F)cc2)n(-c2nc3ccccc3[nH]2)n1 ?
Insulin prom act: inactive

Results for NNC(=O)CN1C(c2ccccc2Br)=Nc2ccc(Br)cc2C1c1ccccc1 (stereo not given) ?
Insulin prom act: inactive

What do the screens show for `COc1ccc(S(=O)(=O)N2CCOCC2)cc1NC(=O)CSc1nnc2ccccn12`?
Insulin prom act: inactive

How did O=C(O)CCCC(=O)N1CCc2cc(S(=O)(=O)NCc3ccc(F)cc3)ccc21 do in these assays?
Insulin prom act: inactive

How did CC1CN(Cc2cc(=O)[nH]c(C3CC3)n2)CC(C)O1 (stereo not given) do in these assays?
Insulin prom act: inactive
